In the library only some 3.1% were active in any assay of this set; here they are far more common.
MEKK3 PB1 HTS: raises or lowers MEK5 binding to the human MEKK3 PB1 domain; Q99759; bead-based flow cytometry, Alexa488-MEK5 binding to MEKK3; actives lie on both sides; 0 = blocked by unlabeled MEK5, 100 = vehicle; binding response (% of control), % at 10 µM; 290,000 tested, 1.4% active;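 active = binding response more than 3 SD above or below the average of its plate-row segment, actives on both sides; inconclusive = wells at one plate position flagged as instrument error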;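 note: Alexa488 bead fluorescence after subtracting the streptavidin-only scavenger bead signal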
PREPL inhibitor: inhibits the human prolyl oligopeptidase-like enzyme; recombinant PREPL, fluorescence polarization activity-based probe; 320,000 tested, 0.68% active; inhibition, % at 5.96 µM; AID 2751; in the data active = inhibition above about 43%;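 note: 0% = enzyme with DMSO and 100% = wells lacking enzyme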
UBC13 inh: human UBC13 polyubiquitination inhibition; inhibition, % at 20 µM; AID 485273; P61088; UBC13 polyubiquitin chain formation, TR-FRET; 330,000 tested, 0.47% active; in the data active = inhibition above about 45%, passing the limit was not always enough; inconclusive = no clear call, values can overlap the other calls
Target sequence (P61088 whole entry, looked up): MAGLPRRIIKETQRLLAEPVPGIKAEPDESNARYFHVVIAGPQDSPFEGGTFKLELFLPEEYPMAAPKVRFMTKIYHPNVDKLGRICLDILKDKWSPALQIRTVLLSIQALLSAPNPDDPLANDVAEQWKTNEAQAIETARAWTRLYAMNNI
MEKK2 WT-MEK5: raises or lowers MEK5 binding to wildtype human MEKK2 PB1 domain | Q9Y2U5 | bead flow cytometry, Alexa488-MEK5 binding to MEKK2 WT; actives lie on both sides | binding response (% of control), % at 10 µM | 290,000 tested, 1.1% active; in the data active = binding response below about 67% or above about 130%; inconclusive = no clear call, values can overlap the other calls; inactive = in between
Apaf1 inhib: human Apaf-1 inhibition; O14727; reconstituted apoptosome caspase-3 activity, DEVD-Rh110 fluorescence; inhibition, % at 20 µM; 330,000 tested, 0.71% active; AID 489030; active = inhibition of at least 40% at 20 µM;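 note: plate controls were DMSO wells for no effect and DEVD-CHO caspase inhibitor wells for full effect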
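System: Apoptosome proteins | Medium: Hepes pH 7.5 with detergent and BSA | Also added: Cytochrome c trigger plus (Z-DEVD)2-Rh110 caspase-3 substrate | Incubation: 30 min compound preincubation, 50 min activation, room temperature | Detection: Rhodamine 110 fluorescence at Ex 480/Em 540 nm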
MEKK2mut PB1 HTS: signal of MEK5 binding to mutant human MEKK2 PB1 domain. bead flow cytometry, Alexa488-MEK5 binding to MEKK2 mutant. percent response, % at 10 µM. 290,000 tested, 0.35% active; in the data active = percent response above about 24%, passing the limit was not always enough
Casp3 counter: inhibits human caspase-3 in UBC13 counter-screen. shares compounds with UBC13 inh. Recombinant caspase-3, Caspase-Glo 3/7 luminescence, 60 min. inhibition, % at 20 µM. 1,400 tested, 4% active. AID 488856;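 active = mean inhibition across replicates above about 26%, limit read from the data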;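 note: plate controls were DMSO with caspase-3 for no effect and DMSO wells lacking enzyme for full effect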
Target sequence (P42574 whole entry, looked up): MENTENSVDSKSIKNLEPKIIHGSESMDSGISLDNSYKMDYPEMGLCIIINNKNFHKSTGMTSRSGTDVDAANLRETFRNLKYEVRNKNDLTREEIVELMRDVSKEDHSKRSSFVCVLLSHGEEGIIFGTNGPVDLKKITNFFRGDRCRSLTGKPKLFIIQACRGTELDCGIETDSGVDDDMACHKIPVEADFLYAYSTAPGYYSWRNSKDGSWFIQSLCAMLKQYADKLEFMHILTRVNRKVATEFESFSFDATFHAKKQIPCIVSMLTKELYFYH
UBC13 conf: human UBC13 polyubiquitin inhibition, confirmed; shares compounds with UBC13 inh; UBC13 polyubiquitination, TR-FRET, biochemical; inhibition, % at 10 µM; 1,400 tested, 68% active; AID 488859; in the data active = inhibition above about 45%; inconclusive = no clear call, values can overlap the other calls
The depositor's hits bear a star; ? = inconclusive; . = no result given; [ ] = another dose, or the depositor's remark.

SMILES	MEKK3 PB1 HTS	PREPL inhibitor	UBC13 inh	MEKK2 WT-MEK5	Apaf1 inhib	MEKK2mut PB1 HTS	Casp3 counter	UBC13 conf
CCOC(=O)[C@H]1[C@H]2COc3ccccc3[C@@H]2N2C(=O)[C@@H](CO)NC(=O)[C@@]12C	.	4.0	-3.5	.	-2.3	.	.	.
O=c1cc(O)c2ccc(O)cc2o1	81.0	11.3	-2.6	80.0	-2.8	1.0	.	.
O=C(c1cccc(S(=O)(=O)N2CCCc3ccccc32)c1)N1CCN(c2ccccc2)CC1	.	19.4	12.8	.	14.5	.	.	.
CCc1cccc(NS(=O)(=O)c2c(C)nc3sc(CC)nn3c2=O)c1	95.0	-5.1	1.4	90.0	4.9	-5.0	.	.
COc1ccc(-c2cc3c(=O)n(CC(=O)NCCCN4CCC(N5CCCCC5)CC4)nc(C)n3n2)cc1	105.0	2.4	71.1*	141.0	35.2	11.0	-0.9	34.0
O=C(N/N=C/c1ccco1)c1ccncc1	102.0	9.3	14.4	110.0	-19.6	5.0	.	.
N#C/C(=C/c1cn(-c2ccccc2)nc1-c1cccc(OCc2ccccc2)c1)C(=O)NCCCn1ccnc1	90.0	-7.8	48.1*	126.0	6.2	2.0	-1.2	55.6*
CCOC(=O)c1nn(-c2ccc(F)cc2)c(=O)cc1OCC(=O)Nc1ccc(OCC)cc1	.	-5.7	-6.3	.	25.1	.	.	.
CC(C)CC(C(=O)NC(C)(C)C)N(Cc1cccs1)C(=O)c1snc(C(N)=O)c1N (centres undefined)	108.0	14.1	65.0*	103.0	16.0	-2.0	-1.9	66.9*
CCC(C)N(CCNC(=O)c1ccc2c(c1)NC(=O)c1ccccc1S2)C1CCCCC1 (centres undefined)	97.0	13.9	51.5*	128.0	15.3	13.0	-2.3	69.6*
O=C(Nc1ccc(C2=NCCN2)cc1)c1ccc(C(=O)Nc2ccc(C3=NCCN3)cc2)c(Cl)c1	72.0*[inhibitor]	-7.6	103.9*	149.0*	-21.8	31.0*	-0.4	117.9*
O=C(Nc1cccc(C2=NCCN2)c1)Nc1cccc(C2=NCCN2)c1	.	4.9	97.1*	.	33.9	.	-3.8	103.8*
Cc1ccc(C(=O)NCCCNCCCN(C)C)cn1	103.0	-5.1	51.6*	104.0	-14.1	1.0	-3.5	35.2
c1ccc(CCCCN2C(Nc3ccccc3)=NC[C@@H]2Cc2ccccc2)cc1	.	-5.7	48.8*	.	31.1	.	-4.3	16.8
NC(=S)N=Nc1c(O)n(CCCl)c2ccc(Cl)cc12	104.0	10.8	68.2*	97.0	3.0	-3.0	-3.4	89.7*
CC1=N/C(=C\c2ccccc2Cl)C(=O)O1	.	15.6	-8.9	.	4.7	.	.	.
CC(C)OCCCNc1nc2c(-c3ccccc3)nnn2c2ccccc12	113.0	-1.3	46.5*	97.0	12.2	-4.0	-4.2	40.9
N#Cc1ccc(OCC(=O)NCC2(N3CCCCC3)CCCCC2)cc1	104.0	33.1	-17.4	103.0	-5.3	-1.0	.	.
CCn1c(=O)c(C(=O)CN(C)CC(=O)Nc2ccccc2Br)c(N)n(Cc2ccccc2)c1=O	.	.	8.7	.	21.7	.	.	.
COc1ccc(C(=O)NNC(=O)COc2ccc(Cl)cc2)c(OC)c1	95.0	-6.7	9.1	90.0	4.7	-10.0	.	.
Cc1[nH]n2c(=O)c3c(nc2c1-c1ccc(Cl)cc1)CCC3	90.0	16.8	-2.9	94.0	5.5	-6.0	.	.
COc1ccc(C(=O)Nn2c(SCC(=O)NCc3ccco3)nc3ccccc3c2=O)cc1	113.0	-6.3	70.7*	121.0	0.0	5.0	24.8	73.9*
Cc1ccc2c(n1)CC(C)(C)CC2=O	109.0	5.5	46.7*	114.0	-1.1	6.0	-2.0	9.8
C[C@H](NS(=O)(=O)c1ccc(F)cc1)C(=O)OCC(=O)c1c(N)n(C)c(=O)n(C)c1=O	.	15.1	2.3	.	-2.2	.	.	.
CC(=O)Nc1ccc(/C=C/c2noc(-c3ccccc3O)n2)cc1	106.0	-4.1	4.4	104.0	15.1	0.0	.	.

Source: PubChem BioAssay (several laboratories)
